Laboratory results published in ChEMBL document CHEMBL1154048, “Design, synthesis and pharmacological evaluation of new 1-[3-(4-arylpiperazin-1-yl)-2-hydroxy-propyl]-3,3-diphenylpyrrolidin-2-one derivatives with antiarrhythmic, antihypertensive, and alpha-adrenolytic activity” (Eur J Med Chem, 2009).
Active and inactive are the calls of the source.

How the values were obtained:
[1] = biological target: T1, Adrenergic receptor alpha-1 (Rattus norvegicus, UniProt P15823+P23944+P43140); test: Displacement of [3H]prazosin from alpha1 adrenergic receptor in rat cerebral cortex by liquid scintillation counting; format: tissue-based
T1 sequence (P15823 whole entry): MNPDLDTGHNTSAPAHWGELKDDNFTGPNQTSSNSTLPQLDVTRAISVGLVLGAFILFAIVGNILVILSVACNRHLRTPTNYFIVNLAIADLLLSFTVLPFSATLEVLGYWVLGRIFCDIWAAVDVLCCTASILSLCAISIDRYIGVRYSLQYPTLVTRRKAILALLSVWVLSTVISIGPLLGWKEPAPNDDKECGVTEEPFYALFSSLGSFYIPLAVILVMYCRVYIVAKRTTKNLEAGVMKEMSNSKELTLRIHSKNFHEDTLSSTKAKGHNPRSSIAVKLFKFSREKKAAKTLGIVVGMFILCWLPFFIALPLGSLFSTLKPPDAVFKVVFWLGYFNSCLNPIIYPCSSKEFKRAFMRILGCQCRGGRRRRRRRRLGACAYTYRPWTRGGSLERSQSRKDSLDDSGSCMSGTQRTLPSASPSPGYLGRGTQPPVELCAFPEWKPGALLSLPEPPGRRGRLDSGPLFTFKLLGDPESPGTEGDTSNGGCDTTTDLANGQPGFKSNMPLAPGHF
T1 sequence (P23944 whole entry): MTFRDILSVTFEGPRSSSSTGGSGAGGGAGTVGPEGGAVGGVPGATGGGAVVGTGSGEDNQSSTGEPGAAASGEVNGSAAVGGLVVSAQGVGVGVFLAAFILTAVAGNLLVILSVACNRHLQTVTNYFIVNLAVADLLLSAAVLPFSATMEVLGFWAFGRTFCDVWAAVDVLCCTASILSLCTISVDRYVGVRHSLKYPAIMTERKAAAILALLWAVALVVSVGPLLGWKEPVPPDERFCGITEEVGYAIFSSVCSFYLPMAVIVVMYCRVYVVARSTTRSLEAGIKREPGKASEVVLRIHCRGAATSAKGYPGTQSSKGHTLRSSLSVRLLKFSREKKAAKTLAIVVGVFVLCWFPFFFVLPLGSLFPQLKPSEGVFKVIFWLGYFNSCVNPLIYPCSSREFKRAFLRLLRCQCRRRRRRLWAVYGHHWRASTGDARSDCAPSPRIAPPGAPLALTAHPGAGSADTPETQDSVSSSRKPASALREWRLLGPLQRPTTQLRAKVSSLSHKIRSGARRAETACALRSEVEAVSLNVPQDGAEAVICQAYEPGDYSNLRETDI
T1 sequence (P43140 whole entry): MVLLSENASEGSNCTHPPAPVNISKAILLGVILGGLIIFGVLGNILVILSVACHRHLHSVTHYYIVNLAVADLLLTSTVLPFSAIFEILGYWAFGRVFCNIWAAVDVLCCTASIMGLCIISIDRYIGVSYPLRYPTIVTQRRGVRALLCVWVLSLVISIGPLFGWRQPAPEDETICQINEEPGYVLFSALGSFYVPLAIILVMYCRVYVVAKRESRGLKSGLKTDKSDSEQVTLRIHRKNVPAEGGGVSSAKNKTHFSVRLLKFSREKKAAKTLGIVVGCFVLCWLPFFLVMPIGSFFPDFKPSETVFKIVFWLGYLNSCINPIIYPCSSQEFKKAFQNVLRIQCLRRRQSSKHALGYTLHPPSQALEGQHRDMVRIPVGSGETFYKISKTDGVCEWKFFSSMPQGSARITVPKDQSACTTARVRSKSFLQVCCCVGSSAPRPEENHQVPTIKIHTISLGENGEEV
Outline: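 Rat cerebral cortex was homogenized in ice-cold 50 mM Tris–HCl pH 7.6, centrifuged 20 000 × g for 20 min at 0–4 °C, and washed once more. Membranes were incubated with [3H]prazosin 0.2 nM and seven to eight compound concentrations (10^-11–10^-4 M), with phentolamine defining nonspecific binding. Bound ligand was filtered on glass fiber and counted by liquid scintillation. Runs were in duplicate, and Ki was calculated by Cheng–Prusoff.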

Rattus norvegicus [2] = test: Antiarrhythmic activity against adrenaline-induced arrhythmia in iv dosed rat assessed as inhibition of cardiac rhythm disturbance administered 15 mins before adrenaline challenge; format: functional; conditions: Heart
Outline: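 Rats anaesthetized with thiopental 60 mg/kg ip received the compound i.v. 15 min before an i.v. adrenaline challenge. Rhythm disturbances were recorded for 15 min after adrenaline. Activity was defined as absence of premature beats and inhibition of disturbances versus controls. ED50 values, with confidence limits, were derived by Litchfield–Wilcoxon from three groups of six animals.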

[3] = biological target: T2, Adrenergic receptor alpha-2 (Rattus norvegicus, UniProt P22086+P19328+P22909); test: Displacement of [3H]clonidine from alpha2 adrenergic receptor in rat cerebral cortex by liquid scintillation counting; format: tissue-based
T2 sequence (P22086 whole entry): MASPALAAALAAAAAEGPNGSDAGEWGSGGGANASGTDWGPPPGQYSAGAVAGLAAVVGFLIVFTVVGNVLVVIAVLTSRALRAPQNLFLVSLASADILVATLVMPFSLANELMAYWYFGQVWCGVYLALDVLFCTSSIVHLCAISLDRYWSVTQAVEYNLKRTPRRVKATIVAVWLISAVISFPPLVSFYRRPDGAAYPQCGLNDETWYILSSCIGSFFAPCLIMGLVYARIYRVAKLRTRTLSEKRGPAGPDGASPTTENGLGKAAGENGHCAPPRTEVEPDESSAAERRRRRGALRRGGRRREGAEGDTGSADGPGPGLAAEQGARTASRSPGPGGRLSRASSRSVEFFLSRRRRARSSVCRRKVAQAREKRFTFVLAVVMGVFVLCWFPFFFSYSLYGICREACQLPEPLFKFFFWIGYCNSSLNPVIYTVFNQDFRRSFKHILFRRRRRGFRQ
T2 sequence (P19328 whole entry): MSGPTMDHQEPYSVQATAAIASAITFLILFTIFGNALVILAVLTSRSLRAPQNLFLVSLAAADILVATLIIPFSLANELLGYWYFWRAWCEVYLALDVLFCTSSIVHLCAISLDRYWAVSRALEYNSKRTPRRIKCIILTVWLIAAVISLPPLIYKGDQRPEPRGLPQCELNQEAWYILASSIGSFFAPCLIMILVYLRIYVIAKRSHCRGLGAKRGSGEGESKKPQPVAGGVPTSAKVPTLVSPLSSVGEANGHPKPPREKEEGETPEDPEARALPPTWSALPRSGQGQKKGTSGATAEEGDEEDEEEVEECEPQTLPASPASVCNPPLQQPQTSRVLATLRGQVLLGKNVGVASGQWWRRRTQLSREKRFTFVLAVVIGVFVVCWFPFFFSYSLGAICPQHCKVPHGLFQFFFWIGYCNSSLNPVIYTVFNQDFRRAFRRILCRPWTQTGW
T2 sequence (P22909 whole entry): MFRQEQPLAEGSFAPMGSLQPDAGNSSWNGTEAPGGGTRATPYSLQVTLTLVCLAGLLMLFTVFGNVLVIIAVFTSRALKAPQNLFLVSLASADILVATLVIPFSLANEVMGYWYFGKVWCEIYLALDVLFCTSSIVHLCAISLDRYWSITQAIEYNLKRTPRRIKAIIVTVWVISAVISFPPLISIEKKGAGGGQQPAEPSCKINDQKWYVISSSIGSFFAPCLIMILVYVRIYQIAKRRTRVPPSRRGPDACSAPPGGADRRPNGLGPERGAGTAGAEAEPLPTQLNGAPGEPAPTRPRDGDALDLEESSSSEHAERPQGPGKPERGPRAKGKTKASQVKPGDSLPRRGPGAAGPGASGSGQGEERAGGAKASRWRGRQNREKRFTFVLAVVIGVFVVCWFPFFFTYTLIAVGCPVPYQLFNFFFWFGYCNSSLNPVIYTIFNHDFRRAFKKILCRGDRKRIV
Outline: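 Rat cerebral cortex membranes were prepared in ice-cold 50 mM Tris–HCl pH 7.6 (20 000 × g, 20 min, 0–4 °C, washed twice). They were incubated with [3H]clonidine 2 nM and seven to eight compound concentrations (10^-11–10^-4 M), with excess unlabelled clonidine defining nonspecific binding. Samples were glass-fiber filtered and counted by liquid scintillation, in duplicate. Ki was calculated by Cheng–Prusoff.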

Rattus norvegicus [4] = test: Hypotensive activity in normotensive Wistar rat assessed as decrease in systolic blood pressure at 20 mg/kg, iv administered as single dose; format: functional, organism-based; design: dose 20 mg/kg; conditions: Artery
Rattus norvegicus [5] = test: Hypotensive activity in normotensive Wistar rat assessed as decrease in diastolic blood pressure at 20 mg/kg, iv administered as single dose; format: functional, organism-based; design: dose 20 mg/kg; conditions: Artery
Rattus norvegicus [6] = species on record: Rattus norvegicus; test: Hypotensive activity in Wistar rat assessed as reduction in norepinephrine-induced systolic blood pressure response; format: functional, organism-based; conditions: Artery
Outline: (§1)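 In anaesthetized rats, pressor responses were evoked by i.v. epinephrine, norepinephrine or methoxamine. Blood pressure was recorded through a heparin-saline-filled cannula in the carotid artery.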

Rattus norvegicus [7] = species on record: Rattus norvegicus; test: Hypotensive activity in Wistar rat assessed as reduction in methoxamine-induced systolic blood pressure response; format: functional, organism-based; conditions: Artery; outline: as §1
Rattus norvegicus [8] = species on record: Rattus norvegicus; test: Hypotensive activity in Wistar rat assessed as reduction in epinephrine-induced systolic blood pressure response; format: functional, organism-based; conditions: Artery; outline: as §1

Row | SMILES | pKi [1] | ED50 (Rattus norvegicus [2]) | pKi [3] | Activity (Rattus norvegicus [4]) | Activity (Rattus norvegicus [5]) | Activity (Rattus norvegicus [6]) | Activity (Rattus norvegicus [7]) | Activity (Rattus norvegicus [8])
1 | O=C1CCCN1CC(O)CN1CCN(c2ccccc2)CC1 (stereo not given) | 5.72 | 7.6 mg/kg | 4.54 |  |  |  |  | 
2 | Cl.Cl.O=C1N(CC(O)CN2CCN(c3ccc(F)cc3)CC2)CCC1(c1ccccc1)c1ccccc1 (stereo not given) | 5.68 |  | 5.32 | inactive | inactive | inactive | inactive | inactive
3 | c1ccc(CC2=NCCN2)cc1 [TOLAZOLINE] |  | 1.05 mg/kg |  |  |  |  |  | 
4 | O=C1CCCN1CC(O)CN1CCN(C(c2ccccc2)c2ccccc2)CC1 (stereo not given) | 6.57 | inactive | 5.27 |  |  |  |  | 
5 | CC(C)NCC(O)COc1cccc2ccccc12 (stereo not given) [PROPRANOLOL] |  | 7.6 mg/kg |  |  |  |  |  | 
